Measured values taken from the M2OR odorant receptor database.
Residue numbers refer to the chain shown, from its start.

Columns and labels:
Conditions in all cases: stereoisomer not certain
OR2A7 (Homo sapiens) = molecular target: T1, OR2A7 (Homo sapiens) (UniProt Q96R45)
T1 sequence (whole entry): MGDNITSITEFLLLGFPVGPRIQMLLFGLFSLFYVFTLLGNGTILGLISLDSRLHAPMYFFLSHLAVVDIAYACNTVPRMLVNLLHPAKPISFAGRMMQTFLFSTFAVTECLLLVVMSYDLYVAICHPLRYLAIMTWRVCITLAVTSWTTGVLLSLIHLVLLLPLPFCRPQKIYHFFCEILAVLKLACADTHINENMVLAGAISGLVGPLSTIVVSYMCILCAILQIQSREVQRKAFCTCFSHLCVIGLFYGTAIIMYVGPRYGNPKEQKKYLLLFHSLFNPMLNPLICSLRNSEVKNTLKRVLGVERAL
Method in brief: (§1)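 Values were gathered from published papers (main text and supplementary material), with extra details requested from the original authors when needed, and checked for typos and inconsistencies. Each receptor–molecule pair is called responsive (active) if the original authors judged the measured signal statistically different from baseline, and non-responsive (inactive) otherwise. Assay methods varied by source, often transient mammalian cell-line luciferase assays. Recorded details include cell line, G-protein, co-transfected protein and tags.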

OR2A12 (Homo sapiens) = molecular target: T2, OR2A12 (Homo sapiens) (UniProt Q8NGT7)
T2 sequence (whole entry): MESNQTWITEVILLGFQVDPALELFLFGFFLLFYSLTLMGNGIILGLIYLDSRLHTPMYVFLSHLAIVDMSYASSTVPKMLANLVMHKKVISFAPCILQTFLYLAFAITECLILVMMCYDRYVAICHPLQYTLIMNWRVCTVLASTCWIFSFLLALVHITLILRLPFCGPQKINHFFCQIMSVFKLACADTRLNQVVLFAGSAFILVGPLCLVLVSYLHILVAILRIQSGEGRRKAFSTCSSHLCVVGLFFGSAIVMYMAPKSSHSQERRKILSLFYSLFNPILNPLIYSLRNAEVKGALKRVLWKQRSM
Method in brief: as §1

OR2A14 (Homo sapiens) = molecular target: T3, OR2A14 (Homo sapiens) (UniProt Q96R47)
T3 sequence (whole entry): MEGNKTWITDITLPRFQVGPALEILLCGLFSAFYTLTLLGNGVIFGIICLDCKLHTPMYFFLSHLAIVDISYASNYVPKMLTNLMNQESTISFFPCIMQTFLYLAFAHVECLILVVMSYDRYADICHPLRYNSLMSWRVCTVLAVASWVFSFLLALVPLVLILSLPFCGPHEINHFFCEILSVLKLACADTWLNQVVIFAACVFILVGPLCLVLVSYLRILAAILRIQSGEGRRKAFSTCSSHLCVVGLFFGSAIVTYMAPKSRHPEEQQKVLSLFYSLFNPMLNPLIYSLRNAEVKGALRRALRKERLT
Method in brief: as §1

OR2A2 (Homo sapiens) = molecular target: T4, OR2A2 (Homo sapiens) (UniProt Q6IF42)
T4 sequence (whole entry): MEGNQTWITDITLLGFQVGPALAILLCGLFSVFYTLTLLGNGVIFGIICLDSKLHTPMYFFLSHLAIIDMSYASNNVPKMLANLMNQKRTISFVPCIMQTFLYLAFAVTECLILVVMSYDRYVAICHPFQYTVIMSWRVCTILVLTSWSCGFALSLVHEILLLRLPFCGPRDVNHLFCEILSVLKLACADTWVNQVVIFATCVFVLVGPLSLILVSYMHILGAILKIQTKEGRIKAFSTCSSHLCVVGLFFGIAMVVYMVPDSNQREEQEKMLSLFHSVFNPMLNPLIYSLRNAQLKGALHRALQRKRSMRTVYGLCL
Method in brief: as §1

OR2A25 (Homo sapiens) = molecular target: T5, OR2A25 (Homo sapiens) (UniProt A4D2G3)
T5 sequence (whole entry): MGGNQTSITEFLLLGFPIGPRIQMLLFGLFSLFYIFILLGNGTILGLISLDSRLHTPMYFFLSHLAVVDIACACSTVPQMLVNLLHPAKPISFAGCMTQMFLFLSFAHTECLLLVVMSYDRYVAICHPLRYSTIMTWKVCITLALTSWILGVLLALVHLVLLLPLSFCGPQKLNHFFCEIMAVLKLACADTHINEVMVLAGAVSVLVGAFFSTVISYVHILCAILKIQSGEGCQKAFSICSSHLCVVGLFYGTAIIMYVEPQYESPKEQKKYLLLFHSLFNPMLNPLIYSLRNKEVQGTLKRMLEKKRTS
Method in brief: as §1

OR2A4 (Homo sapiens) = molecular target: T6, OR2A4 (Homo sapiens) (UniProt O95047)
T6 sequence (whole entry): T1 sequence (whole entry) with T9R, C238R, F250V
Method in brief: as §1

OR2A5 (Homo sapiens) = molecular target: T7, OR2A5 (Homo sapiens) (UniProt Q96R48)
T7 sequence (whole entry): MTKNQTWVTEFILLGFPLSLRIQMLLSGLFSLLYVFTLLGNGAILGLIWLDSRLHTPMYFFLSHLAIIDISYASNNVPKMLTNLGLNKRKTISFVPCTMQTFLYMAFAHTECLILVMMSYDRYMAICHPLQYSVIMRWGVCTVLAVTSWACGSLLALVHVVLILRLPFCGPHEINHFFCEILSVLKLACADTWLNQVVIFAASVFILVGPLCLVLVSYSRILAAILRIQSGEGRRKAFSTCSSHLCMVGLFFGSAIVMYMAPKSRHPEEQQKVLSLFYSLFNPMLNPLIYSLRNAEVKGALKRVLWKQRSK
Method in brief: as §1

OR2A1 T73A R74C S168C = tested on: T8, OR2A1 T73A R74C S168C
T8 sequence (whole entry): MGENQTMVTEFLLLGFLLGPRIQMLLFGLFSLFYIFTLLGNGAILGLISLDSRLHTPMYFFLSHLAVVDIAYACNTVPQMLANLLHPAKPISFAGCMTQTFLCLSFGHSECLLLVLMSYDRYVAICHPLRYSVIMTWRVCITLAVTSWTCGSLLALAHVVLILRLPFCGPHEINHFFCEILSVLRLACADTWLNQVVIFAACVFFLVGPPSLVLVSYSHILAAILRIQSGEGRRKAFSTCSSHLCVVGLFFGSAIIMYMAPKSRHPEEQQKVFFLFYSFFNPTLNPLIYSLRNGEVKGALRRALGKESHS
Method in brief: as §1

OR2A2 = tested on: T9, OR2A2
T9 sequence (whole entry): T4 sequence (whole entry) with F280L
Method in brief: as §1

OR2A5 I126V A202S A255T = tested on: T10, OR2A5 I126V A202S A255T
T10 sequence (whole entry): T7 sequence (whole entry) with I126V, A202S, A255T
Method in brief: as §1

Measured: odorant receptor agonist call

O=c1ccc2ccccc2o1
inactive: OR2A7 (Homo sapiens)

CCCCCCC(=O)[O-].[H+]
inactive: OR2A7 (Homo sapiens)

CC1CCCCCCCCCCCCC(=O)C1 (stereo not drawn)
not listed: OR2A1 T73A R74C S168C | OR2A2 | OR2A5 I126V A202S A255T
inactive: all other assays above

CC(=O)c1c(C)c([N+](=O)[O-])c(C(C)(C)C)c([N+](=O)[O-])c1C
not listed: OR2A1 T73A R74C S168C | OR2A2 | OR2A5 I126V A202S A255T
inactive: all other assays above

CC1=C(O)C(=O)C(C)O1 (stereo not drawn)
inactive: all assays above

CCCCC(S)C(C)CO (stereo not drawn)
not listed: OR2A1 T73A R74C S168C | OR2A2 | OR2A5 I126V A202S A255T
inactive: all other assays above

CCCCCCCCCCCCCC(=O)OCC
inactive: OR2A7 (Homo sapiens)

CCCCCCCCCCCCCCCC(=O)OC
inactive: OR2A7 (Homo sapiens)

CCCCCC(=O)C(C)C(C)=O (stereo not drawn)
not listed: OR2A1 T73A R74C S168C | OR2A2 | OR2A5 I126V A202S A255T
inactive: all other assays above

CC(CO)CS (stereo not drawn)
not listed: OR2A1 T73A R74C S168C | OR2A2 | OR2A5 I126V A202S A255T
inactive: all other assays above

c1ccc2ncccc2c1
active: OR2A25 (Homo sapiens)

CCCC(S)CCOC(C)=O (stereo not drawn)
inactive: all assays above

Cc1cnc(C)c(C)n1
inactive: all assays above

CCCCCCCCCCCC(=O)OCC
inactive: OR2A7 (Homo sapiens)

CC1=NC(C)C(C)S1 (stereo not drawn)
inactive: all assays above

CCCCCC(S)C(C)CO (stereo not drawn)
not listed: OR2A1 T73A R74C S168C | OR2A2 | OR2A5 I126V A202S A255T
inactive: all other assays above

CCCO
inactive: OR2A7 (Homo sapiens)

CCC(S)C(C)CO (stereo not drawn)
not listed: OR2A1 T73A R74C S168C | OR2A2 | OR2A5 I126V A202S A255T
inactive: all other assays above

CCCCC(=O)C(C)=O
inactive: OR2A7 (Homo sapiens)

CCCCCCCCCCCCCCCC(=O)[O-].[H+]
inactive: OR2A7 (Homo sapiens)

CCC1OC(=O)C(O)=C1C (stereo not drawn)
inactive: all assays above

CCC1OC(C)=C(O)C1=O (stereo not drawn)
inactive: all assays above

CCCCCCC=CCCC=O
inactive: all assays above

CCCCCCCCCCCCCC(=O)OC
inactive: OR2A7 (Homo sapiens)

CCCCCCCCCCCCO
inactive: OR2A7 (Homo sapiens)

CCCCCCCCCCCC(=O)O
active: OR2A7 (Homo sapiens)

CC1=C(O)C(=O)OC1C (stereo not drawn)
inactive: all assays above

CC(CC=O)c1ccccc1 (stereo not drawn)
inactive: OR2A7 (Homo sapiens)

CCCCCCCCCC(=O)OCC
inactive: OR2A7 (Homo sapiens)
